# Experimental data as given in ChEMBL document CHEMBL1155155, “Single-dose pharmacokinetics of intravenous itraconazole and hydroxypropyl-beta-cyclodextrin in infants, children, and adolescents” (Antimicrob Agents Chemother, 2007).
# Experiments:
# Homo sapiens [1] = assay: Tmax in infants of 0.6-2 yrs age at risk for fungal infection assessed as hydroxyitraconazole level at 2.5 mg/kg, iv in 0.1 g/kg hydroxypropyl-beta-cyclodextrin administered as single dose; type: ADME, organism-based; design: dose 2.5 mg/kg, route intravenous; details: in vivo
# In short: (§1)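 Single 1-h constant-rate IV infusion. Venous plasma sampled predose and to 120 h (>2 y) or 96 h (<2 y), then stored at –20°C. Hydroxyitraconazole was measured by borate/isoamylalcohol-heptane extraction, HCl back-extraction, C18 HPLC and UV 263 nm, with a linear range of 5–5,000 ng/ml. Noncompartmental analysis: Cmax and tmax by inspection, AUC0-24 by trapezoidal rule.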
# Homo sapiens [2] = assay: AUC (0 to 24 hrs) in children of >2-6 yrs age at risk for fungal infection assessed as hydroxyitraconazole level at 2.5 mg/kg, iv in 0.1 g/kg hydroxypropyl-beta-cyclodextrin administered as single dose; type: ADME, organism-based, Plasma; design: time < 24 hr, dose 2.5 mg/kg, route intravenous; details: in vivo; in short: as §1
# [3] = Clearance in adolescents of >12-16 yrs age at risk for fungal infection at 2.5 mg/kg, iv in 0.1 g/kg hydroxypropyl-beta-cyclodextrin administered as single dose; type: ADME, organism-based; design: dose 2.5 mg/kg, route intravenous; details: human, in vivo
# In short: (§2)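 Single 1-h IV infusion. Plasma sampled from the contralateral limb predose and at 1–120 h (>2 y) or 1–96 h (<2 y). Itraconazole was extracted with internal standard and quantified by C18 HPLC with UV 263 nm detection, linear range 2–2,000 ng/ml. Noncompartmental analysis: Cmax by inspection, AUC0-24 by trapezoidal rule, AUC extrapolated via λz, CL and Vz from AUC0-∞.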
# [4] = Cmax in adolescents of >12-16 yrs age at risk for fungal infection at 2.5 mg/kg, iv in 0.1 g/kg hydroxypropyl-beta-cyclodextrin administered as single dose; type: ADME, organism-based; design: dose 2.5 mg/kg, route intravenous; details: human, in vivo; in short: as §2
# [5] = Half life in adolescents of >12-16 yrs age at risk for fungal infection at 2.5 mg/kg, iv in 0.1 g/kg hydroxypropyl-beta-cyclodextrin administered as single dose; type: ADME, organism-based; design: dose 2.5 mg/kg, route intravenous; details: human, in vivo; in short: as §2
# [6] = Apparent volume of distribution in children of >2-6 yrs age at risk for fungal infection at 2.5 mg/kg, iv in 0.1 g/kg hydroxypropyl-beta-cyclodextrin administered as single dose; type: ADME, organism-based; design: dose 2.5 mg/kg, route intravenous; details: human, in vivo; in short: as §2
# [7] = AUC (0 to 24 hrs) in adolescents of >12-16 yrs age at risk for fungal infection at 2.5 mg/kg, iv in 0.1 g/kg hydroxypropyl-beta-cyclodextrin administered as single dose; type: ADME, organism-based; design: time < 24 hr, dose 2.5 mg/kg, route intravenous; details: human, plasma; in short: as §2
# [8] = Apparent volume of distribution in adolescents of >12-16 yrs age at risk for fungal infection at 2.5 mg/kg, iv in 0.1 g/kg hydroxypropyl-beta-cyclodextrin administered as single dose; type: ADME, organism-based; design: dose 2.5 mg/kg, route intravenous; details: human, in vivo; in short: as §2
# Homo sapiens [9] = assay: Cmax in children of >6-12 yrs age at risk for fungal infection assessed as hydroxyitraconazole level at 2.5 mg/kg, iv in 0.1 g/kg hydroxypropyl-beta-cyclodextrin administered as single dose; type: ADME, organism-based; design: dose 2.5 mg/kg, route intravenous; details: in vivo
# In short: (§3)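 Single constant-rate IV infusion over 1 h. Heparinised venous plasma was drawn predose and at 1–120 h (>2 yr) or 1–96 h (<2 yr, randomised to the itraconazole/metabolite arm), then stored at –20°C. Analysis used borate-buffered liquid-liquid extraction with internal standard, C18 HPLC and UV detection at 263 nm, linear 5–5,000 ng/ml. Individual Cmax was read by visual inspection, noncompartmental.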
# [10] = Half life in infants of 0.6-2 yrs age at risk for fungal infection at 2.5 mg/kg, iv in 0.1 g/kg hydroxypropyl-beta-cyclodextrin administered as single dose; type: ADME, organism-based; design: dose 2.5 mg/kg, route intravenous; details: human, in vivo; in short: as §2
# [11] = AUC (0 to 24 hrs) in infants of 0.6-2 yrs age at risk for fungal infection at 2.5 mg/kg, iv in 0.1 g/kg hydroxypropyl-beta-cyclodextrin administered as single dose; type: ADME, organism-based; design: time < 24 hr, dose 2.5 mg/kg, route intravenous; details: human, plasma; in short: as §2
# Homo sapiens [12] = assay: Half life in infants of 0.6-2 yrs age at risk for fungal infection assessed as hydroxyitraconazole level at 2.5 mg/kg, iv in 0.1 g/kg hydroxypropyl-beta-cyclodextrin administered as single dose; type: ADME, organism-based; design: dose 2.5 mg/kg, route intravenous; details: in vivo; in short: as §1
# [13] = Clearance in human at risk for fungal infection at 2.5 mg/kg, iv in 0.1 g/kg hydroxypropyl-beta-cyclodextrin administered as single dose; type: ADME, organism-based; design: dose 2.5 mg/kg, route intravenous; details: in vivo; in short: as §2
# [14] = Cmax in infants of 0.6-2 yrs age at risk for fungal infection at 2.5 mg/kg, iv in 0.1 g/kg hydroxypropyl-beta-cyclodextrin administered as single dose; type: ADME, organism-based; design: dose 2.5 mg/kg, route intravenous; details: human, in vivo; in short: as §2
# Homo sapiens [15] = assay: Cmax in infants of 0.6-2 yrs age at risk for fungal infection assessed as hydroxyitraconazole level at 2.5 mg/kg, iv in 0.1 g/kg hydroxypropyl-beta-cyclodextrin administered as single dose; type: ADME, organism-based; design: dose 2.5 mg/kg, route intravenous; details: in vivo; in short: as §3
# [16] = Clearance in infants of 0.6-2 yrs age at risk for fungal infection at 2.5 mg/kg, iv in 0.1 g/kg hydroxypropyl-beta-cyclodextrin administered as single dose; type: ADME, organism-based; design: dose 2.5 mg/kg, route intravenous; details: human, in vivo; in short: as §2
# Homo sapiens [17] = assay: Half life in children of >2-6 yrs age at risk for fungal infection assessed as hydroxyitraconazole level at 2.5 mg/kg, iv in 0.1 g/kg hydroxypropyl-beta-cyclodextrin administered as single dose; type: ADME, organism-based; design: dose 2.5 mg/kg, route intravenous; details: in vivo; in short: as §1
# Homo sapiens [18] = assay: Cmax in children of >2-6 yrs age at risk for fungal infection assessed as hydroxyitraconazole level at 2.5 mg/kg, iv in 0.1 g/kg hydroxypropyl-beta-cyclodextrin administered as single dose; type: ADME, organism-based; design: dose 2.5 mg/kg, route intravenous; details: in vivo; in short: as §3
# [19] = Half life in human at risk for fungal infection at 2.5 mg/kg, iv in 0.1 g/kg hydroxypropyl-beta-cyclodextrin administered as single dose; type: ADME, organism-based; design: dose 2.5 mg/kg, route intravenous; details: in vivo; in short: as §2
# Homo sapiens [20] = assay: Tmax in human at risk for fungal infection assessed as hydroxyitraconazole level at 2.5 mg/kg, iv in 0.1 g/kg hydroxypropyl-beta-cyclodextrin administered as single dose; type: ADME, organism-based; design: dose 2.5 mg/kg, route intravenous; details: in vivo; in short: as §1
# [21] = Cmax in children of >2-6 yrs age at risk for fungal infection at 2.5 mg/kg, iv in 0.1 g/kg hydroxypropyl-beta-cyclodextrin administered as single dose; type: ADME, organism-based; design: dose 2.5 mg/kg, route intravenous; details: human, in vivo; in short: as §2
# [22] = Apparent volume of distribution in human at risk for fungal infection at 2.5 mg/kg, iv in 0.1 g/kg hydroxypropyl-beta-cyclodextrin administered as single dose; type: ADME, organism-based; design: dose 2.5 mg/kg, route intravenous; details: in vivo; in short: as §2
structure (smiles),measurement,setting,value
CCC(C)n1ncn(-c2ccc(N3CCN(c4ccc(OCC5COC(Cn6cncn6)(c6ccc(Cl)cc6Cl)O5)cc4)CC3)cc2)c1=O (configuration not stated) [ITRACONAZOLE],Tmax,Homo sapiens [1],4 h
same,AUC,Homo sapiens [2],4249 ng·h/mL
same,clearance,[3],12.9 mL/min/kg
same,Cmax,[4],806 ng/mL
same,half-life,[5],1740 min
same,Vd,[6],8.3 L/kg
same,AUC(0-t) at 24 h,[7],2670 ng·h/mL
same,Vd,[8],28.5 L/kg
same,Cmax,Homo sapiens [9],277 ng/mL
same,half-life,[10],798 min
same,AUC(0-t) at 24 h,[11],2120 ng·h/mL
same,t1/2,Homo sapiens [12],16.6 h
same,clearance,[13],11.7 mL/min/kg
same,Cmax,[14],827 ng/mL
same,Cmax,Homo sapiens [15],265 ng/mL
same,clearance,[16],19.1 mL/min/kg
same,t1/2,Homo sapiens [17],12.7 h
same,Cmax,Homo sapiens [18],299 ng/mL
same,half-life,[19],1210 min
same,Tmax,Homo sapiens [20],2.2 h
same,Cmax,[21],1550 ng/mL
same,Vd,[22],18.5 L/kg
